Most compounds without a hit are left out; they make up all but 5.1% or so of the library.
STAT3 activator – IL-6 driven STAT3 reporter potentiators, primary screen, U3A cells, luciferase, luminescence, MLSCN library; 190,000 compounds, 0.91% hits; activation (% of control), % at 5.6 µM; IL-6 STAT3-luciferase reporter; 100% = signal with IL-6 EC80 alone; AID 871, 2007;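 active = activation above the screen-wide mean of compound activation plus 3 SD, cut at about 130% in these data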;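 note: 0% = background luminescence of wells with medium and substrate only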
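System – human U3A cells carrying STAT3-luciferase construct · Probe or stimulus – Interleukin-6, 33 ng/mL · Schedule – compound 1 h, then IL-6 6 h at 37 °C · Signal – luminescence from STAT3-driven luciferase reporter · Evaluation – percent of IL-6-only median luminescence · Benchmarks – IL-6-only high control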
APP 5'UTR act – activators of APP 5'UTR luciferase reporter, primary screen, SH-SY5Y cells | 190,000 compounds, 1% hits | activation, % at 2 µM | SH-SY5Y APP 5'UTR luciferase reporter, luminescence; zero percent = DMSO vehicle wells;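 active = activation above a set limit, based on mean plus 3 SD of controls, cut at about 140% in these data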
STAT3 inh – IL-6 driven STAT3 reporter inhibitors, primary screen, U3A cells, luciferase, luminescence, MLSCN library. AID 862, 2007. 190,000 compounds, 0.89% hits. inhibition, % at 5.5 µM. IL-6 STAT3-luciferase reporter; host cell line lacks STAT1;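 active = inhibition above the mean inhibition across all screened compounds plus 3 SD, cut at about 44% in these data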;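 note: 0% = DMSO only wells and 100% = 100 µM nifuroxazide control wells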
STAT1 activator – STAT1 signaling activators, primary screen, cell-based, HTS, luciferase reporter; 200,000 compounds, 2.6% hits; activation (% of control), % at 5.5 µM; NIH 3T3 STAT1-luciferase reporter, IFN-gamma, luminescence; 100% = IFN-gamma alone, no compound;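 active = activation above the screen-wide mean activation plus 3 SD, cut at about 130% in these data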;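 note: raw ratio to IFN-gamma control signal so 100% means no change and 0% no light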
NF-kB expr up – activators of NF-kB expression in neurons, primary screen, cell-based, HTS. fold change at 12.5 µM. human neuronal cells, NF-kB reporter expression; stronger effect = higher value. AID 1239, 2008. 190,000 compounds, 1.6% hits; in the data active = fold change above about 3.3
STAT1 inh – STAT1 signaling inhibitors, primary screen, cell-based, HTS, luciferase reporter; NIH 3T3 STAT1-luciferase reporter, IFN-gamma, luminescence; inhibition, % at 5.5 µM; 200,000 compounds, 0.35% hits;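 active = inhibition above a set limit, the mean inhibition across all tested compounds plus 3 SD, cut at about 34% in these data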;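 note: 0% = IFN-gamma with DMSO and 100% = IFN-gamma with 300 µM nifuroxazide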
* hit, by the source's call; . = no result given.

SMILES	STAT3 activator	APP 5'UTR act	STAT3 inh	STAT1 activator	NF-kB expr up	STAT1 inh
COc1ccc(/C=C(\C#N)C(=O)NCC2CCCO2)cc1OC (configuration not stated)	99	-8	9	110	1	-12
O=C(NC(=S)N1CCCc2ccccc21)c1ccco1	135*	29	-45	115	0.69	-16
Cc1ccc(-n2c(C)cc(C(=O)COC(=O)c3c(C)noc3C)c2C)cc1	89	72	16	129*	3.5*	-32
CNc1nc(C)cc(C)c1S(=O)(=O)c1ccc(Cl)cc1	91	-6	14	97	0.94	4
Cc1nc2ccccn2c1C(=O)NN=C1C2CC3CC(C2)CC1C3	106	-9	-5	101	0.93	-1
O=C(Nc1ccccc1Cl)c1ccc(Cl)cc1Cl	86	12	21	120	2.2	-24
N#Cc1c(C(F)(F)F)cc(-c2ccccc2Cl)[nH]c1=O	108	.	-4	95	1	6
CCn1nnc(NC(=O)c2ccc(-c3ccccc3[N+](=O)[O-])o2)n1	99	14	4	121	0.96	-25
c1ccc(-c2n[nH]c(-c3ccccn3)n2)nc1	103	46	0	144*	2	-48
N/C(=N\OC(=O)c1ccc(Cl)c(Cl)c1)c1cccnc1	96	1	5	118	4*	-20
O=C(N/N=C/c1cc2c(cc1Br)OCO2)c1c[nH]c2ccccc12	90	94	14	143*	0.91	-51
C/C(=N\Nc1ncc(Cl)cc1Cl)c1ccccn1	23	-70	94*	36	0.44	69*
Cc1cc(C)nc(SCc2ccc(C(=O)N/N=C/c3ccco3)cc2)n1	103	-9	-2	96	0.86	5
O=C(CCNC(=O)c1ccccc1Cl)Nc1nccs1	111	11	-13	103	1.3	-2
CN(C)c1oc(-c2ccccc2F)nc1C#N	87	18	21	104	0.95	-4
Cc1nc2ccc(NC(=O)Cc3cccs3)cc2s1	113	63	-11	136*	2.5	-36
NC(=S)Nc1nc2ccccc2s1	155*	47	-55	134*	1.4	-40
Cc1ccc(OCCCCn2cnc3ccccc32)cc1	82	9	26	82	1.3	17
COc1cccc(-c2nc(-c3ccccn3)no2)c1OC	90	88	15	136*	1.7	-34
Cc1cc(C(=O)CSc2cccc[n+]2[O-])c(C)n1-c1ccccc1	68	149*	42	90	3.8*	11
COc1ccc(-c2nnc(SCC(=O)c3ccc[nH]3)o2)cc1	79	94	26	106	4.7*	-6
Cc1cc(OCC(=O)NCc2ccncc2)ccc1Cl	97	3	6	105	1.2	-7
Cc1ccc2cccc(NC(=S)NC(=O)c3ccn(C)n3)c2n1	127	3	-30	92	0.74	7
CCCN1CCN(C(=O)c2cc(COc3ccc4ncccc4c3)on2)CC1	74	20	34	85	0.94	15
CNC(=O)c1ccccc1-c1cn(C)c2ccccc2c1=O	102	-5	2	100	1	2
SMILES	STAT3 activator	APP 5'UTR act	STAT3 inh	STAT1 activator	NF-kB expr up	STAT1 inh
O=C(Cc1ccc(Br)cc1)Nc1ccc(S(=O)(=O)NCC2CCCO2)cc1 (configuration not stated)	95	-11	13	89	0.98	10
Cc1cc(SCC(=O)OC/C(O)=C(\C#N)c2nc3ccccc3[nH]2)c(C)cc1Br	96	23	10	100	2.2	-3
Cc1nn(CCOc2cccc(Br)c2)c(C)c1[N+](=O)[O-]	102	5	1	102	0.88	-4
O=C1C(c2ccncc2)=C(O)c2ccccc21	81	160*	27	101	3.5*	-1
CCCn1cc(NC(=O)c2cc(-c3ccccc3)on2)cn1	103	0	4	130*	3.6*	-32
Brc1ccccc1C1CC(c2ccccc2)=Nc2ccccc2N1 (configuration not stated)	123	149*	-26	135*	2.4	-39
